An excerpt weighted towards active compounds, which were near 1.7% of everything screened.
LMPTP block: LMPTP phosphatase inhibitors, primary screen, biochemical, fluorescence intensity, uHTS; 360,000 compounds, 0.22% hits; recombinant LMPTP-A, OMFP fluorogenic substrate; AID 651560, 2012; inhibition, % at 20 µM; Low molecular weight phosphotyrosine protein phosphatase (Homo sapiens), P24666;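 active means compounds that cut the enzyme signal by at least half of the control window in the single-dose screen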;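 further: plate controls were DMSO wells with enzyme plus substrate for no effect and substrate without enzyme for full effect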
Target sequence (P24666 whole entry, looked up): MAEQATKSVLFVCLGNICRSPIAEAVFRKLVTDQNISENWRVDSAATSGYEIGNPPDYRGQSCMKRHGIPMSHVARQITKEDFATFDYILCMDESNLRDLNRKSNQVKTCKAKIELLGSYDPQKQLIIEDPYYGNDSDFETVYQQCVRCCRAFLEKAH
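test system = LMPTP-A | amount = 0.625 nM LMPTP-A final | reagent = fluorogenic phosphatase substrate OMFP at 400 µM final | incubation = 50 min at room temperature | benchmarks = no-enzyme low control, uninhibited high control | medium = Bis-Tris pH 6.0, DTT, detergent | signal = fluorescence intensity of OMFP turnover product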
DNMT1 inh: human DNMT1 methyltransferase inhibitors, primary screen, biochemical, molecular beacon, fluorescence, HinP1I cleavage, uHTS. inhibition (reported as % activation of signal), % at 10 µM. 360,000 compounds, 0.83% hits; in the data active means inhibition above about 50%
STEP inh: STEP phosphatase inhibitors, primary screen, biochemical, fluorescence intensity, uHTS | Tyrosine-protein phosphatase non-receptor type 5 (Homo sapiens), P54829 | recombinant STEP, OMFP fluorogenic substrate | inhibition, % at 20 µM | 360,000 compounds, 0.25% hits | AID 588621, 2011;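 active means inhibition at 20 µM, scaled per plate between control wells, above about 37%, limit read from the data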;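 further: 0% = DMSO with enzyme and substrate and 100% = substrate only without enzyme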
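Material: STEP (striatal-enriched tyrosine phosphatase) enzyme, cell-free; Compound dosing: 20 µM single dose in 1% DMSO; Technique: fluorescence read at 480 nm ex / 540 nm em; Times: reaction 20 min, ambient temperature; Medium: 50 mM Bis-Tris pH 6.0 with 2.5 mM DTT and 0.005% Tween 20; Also added: OMFP at 25 µM.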
SUMO1 PPI mod: modulators of SUMO1 protein-protein interactions, primary screen, biochemical, uHTS; SUMO1 binding to a labelled peptide, TR-FRET, 1 h; inhibition, % at 20 µM; 360,000 compounds, 0.33% hits; AID 602429, 2012; in the data active means inhibition above about 37%
Target sequence (P63165 whole entry, looked up): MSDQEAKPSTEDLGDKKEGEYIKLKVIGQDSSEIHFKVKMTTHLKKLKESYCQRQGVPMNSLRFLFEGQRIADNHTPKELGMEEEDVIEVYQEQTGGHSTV
Scp1 inh: Scp-1 phosphatase inhibitors, primary screen, biochemical, colorimetric, uHTS. AID 493091, 2011. Recombinant Scp1, phosphopeptide, malachite green phosphate absorbance. 340,000 compounds, 0.88% hits. inhibition, % at 20 µM;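 active means inhibition above about 50% at 20 µM, limit read from the data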;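 further: plate controls were DMSO wells with enzyme for no effect and wells lacking enzyme for full effect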
Target sequence (Q9GZU7 76-261 limits assumed): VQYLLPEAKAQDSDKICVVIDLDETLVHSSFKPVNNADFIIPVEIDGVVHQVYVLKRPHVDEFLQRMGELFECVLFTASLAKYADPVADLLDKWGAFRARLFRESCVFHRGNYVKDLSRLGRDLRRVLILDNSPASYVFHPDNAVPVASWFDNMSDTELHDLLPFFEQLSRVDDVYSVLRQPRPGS
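System: SCP-1 catalytic domain; Reagent: Phospho 17-mer peptide substrate; Doses: one concentration, 20 µM, with 1.0% DMSO; Incubation: 45 min room-temperature reaction, 5 min colour, 30 min stabiliser; Signal: Phosphate-binding colour reagent, absorbance read at 630 nm.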
Beacon interf DR: spectral interference with molecular beacon fluorescence, dose response, artefact control for DNMT1 inhibitor project, biochemical, fluorescent molecular beacon; shares compounds with DNMT1 inh; spectral interference counter-screen; IC50, µM; 200 tested, under 10 active; AID 602382, 2012; call rule not given here
DNMT1 confirm: DNMT1 methyltransferase inhibitor retest, confirmation, biochemical, molecular beacon, fluorescence, single concentration. shares compounds with DNMT1 inh. DNMT1 molecular beacon HinP1I cleavage. inhibition, % at 10 µM. 2,300 compounds, 8% hits. AID 602385, 2012;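 active means average inhibition of at least 30% in the single-concentration confirmation test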
Beacon interf: counter-screen for DNMT1 inhibitors: spectral interference; shares compounds with DNMT1 inh; 2,300 compounds, 1% hits; activation (fluorescence interference), % at 10 µM; DNMT1 molecular beacon spectral interference counterscreen, fluorescence 485/520; AID 602387;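 active means activation of at least 30% at 10 µM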;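 further: DNMT1 catalytic domain with a HinP1I cleavage step and a FAM/dabcyl DNA beacon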
* marks the source's active call; other numbers are inactive results; x = not tested or not shown.

SMILES	LMPTP block	DNMT1 inh	STEP inh	SUMO1 PPI mod	Scp1 inh	DNMT1 confirm	Beacon interf	others
C(=N\C(/N=C/c1ccco1)c1ccco1)/c1ccco1	0.5	71.2*	0.3	14.1	3.2	1.2	0.9
COCC1=C(C(=O)OC(C)OC(=O)OC(C)C)N2C(=O)[C@@H](NC(=O)/C(=N\OC)c3csc(N)n3)[C@H]2SC1 (stereo partly specified)	1.8	-13.4	2.9	0.0	-3.8	x	x
COc1ccc2nc(NCCO)[nH]c2c1	-1.6	-0.5	-2.7	4.2	-4.8	x	x
O=C(NCC1CCCO1)c1cc(-c2ccco2)nc2ccccc12 (stereo unspecified)	4.1	83.8*	4.5	-0.5	44.3	18.9	1.7
COc1ccc(/C=N/NC(=O)c2cc3c(ccc4ccccc43)o2)cc1OC	0.3	-9.8	0.0	24.8	-2.2	x	x
C/C(=N/NC(=O)c1ccc(Br)o1)c1cccs1	-0.8	0.6	-0.5	-14.0	-5.0	x	x
CC1(C(=O)NCC2CCOCC2)Cc2c(-c3cccc(C(F)(F)F)c3)ccnc2O1 (stereo unspecified)	-1.1	83.5*	0.6	-3.6	x	6.6	7.3
COCC(=O)Nc1ccccc1C(=O)Nc1ccc(OC)cc1	-0.6	2.2	-0.2	-1.5	-4.6	x	x
O=C(NCc1ccccc1C(F)(F)F)c1cccc2c1C(=O)c1ccc(N3CCOCC3)cc1S2(=O)=O	-2.0	62.4*	-0.3	-1.8	-0.2	7.1	7.7
CCOc1ccc(C=NNc2ccc(S(=O)(=O)Nc3ccccc3C(=O)O)cc2[N+](=O)[O-])cc1	97.0*	84.9*	36.4	109.6*	44.5	101.8*	-8.1	Beacon interf DR=>99
COc1ccccc1CCc1nnc(N)s1	-1.6	81.5*	2.8	4.7	1.2	0.9	2.4
CC(/C=C/c1ccc(C)o1)=C\C(=O)O	-1.5	3.9	2.1	-0.5	-4.3	x	x
Cc1ccc2cc3c(N)c4c(C)ccc(C)c4nc3nc2c1	5.2	72.2*	-7.0	-13.0	-6.7	25.0	-8.3	Beacon interf DR=>99
CC(C)COc1ccc(-c2nn(-c3ccccc3)cc2/C=C2/SC(=S)N(CC(=O)O)C2=O)cc1	38.3	65.2*	9.1	20.5	11.0	66.8*	-9.3	Beacon interf DR=>99
Cc1ccc(NC(=O)CSC2=C(C#N)C(c3ccco3)C3=C(CCCC3=O)N2)cc1 (stereo unspecified)	1.6	-3.5	-3.7	-9.3	-11.3	x	x
CCCC[N+](C)(C)CCC(=O)NC(C)(C)CS(=O)(=O)[O-]	-0.7	66.1*	7.1	0.7	42.8	5.0	1.2
CCCCn1cnc2c(c(-c3ccccc3)c(-c3ccccc3)n2Cc2ccco2)c1=N	0.2	-2.4	-2.5	0.8	-3.3	x	x
O=C(COC(=O)c1cc(=O)c2ccccc2o1)NCc1ccc(Cl)cc1	-2.3	57.4*	-1.9	2.7	x	0.7	0.8
Cc1ccc2c(c1)N(CC(=O)OCC(=O)NCc1ccccc1)C(=O)CO2	1.4	0.5	-1.5	-1.7	-3.0	x	x
C=CCn1c(SCC(=O)NNC(=O)Nc2ccc(C)cc2)nnc1-c1ccccc1	-1.8	-0.4	1.2	1.5	-10.9	x	x
COc1cccc(-c2c(C#N)c(N)nc3c2c(C)nn3-c2ccccc2)c1O	1.1	-14.6	-2.4	-1.0	-0.9	x	x
COc1ccc(N=C2NC(=O)/C(=C\C=C\c3ccco3)S2)cc1	32.1	79.7*	5.6	23.7	25.2	3.5	-4.2
Cc1cccc(C)c1-n1nnnc1C1(C)CCC(=O)N1Cc1ccco1 (stereo unspecified)	-1.9	x	x	2.1	x	x	x
O=C(O)/C=C\C(=O)Nc1cccc(NC(=O)c2ccccc2)c1	-0.6	-1.9	0.6	6.6	1.4	x	x
COC(=O)/C(=C\c1ccc([N+](=O)[O-])o1)NC(=O)c1ccccc1	0.1	5.5	1.5	-20.1	-3.3	x	x
SMILES	LMPTP block	DNMT1 inh	STEP inh	SUMO1 PPI mod	Scp1 inh	DNMT1 confirm	Beacon interf	others
O=C(CNC(=O)N1CC(=O)Nc2ccccc21)Nc1cccc(F)c1	-0.6	3.0	-0.5	1.7	-8.2	x	x
CN(C)c1ccc(-c2ccnc3c2CC(C)(C(=O)NCC2CCOCC2)O3)cc1 (stereo unspecified)	-1.0	58.7*	-1.7	-3.1	x	2.0	2.6
COc1ccc(-c2c(C)c3ccc(O)cc3oc2=O)cc1OC	-2.0	5.7	-1.6	-19.4	-9.1	x	x
COc1ccc(CN2C(=O)C(CC(=O)NC3CC3)CC(C(=O)N3CCOCC3)=C2C)cc1 (stereo unspecified)	0.5	-6.1	-1.3	0.9	x	x	x
Cc1ccc(OCc2ccc(C(=O)O)o2)cc1C	-2.8	2.1	1.8	-4.5	30.0	x	x
CSc1ccccc1NC(=O)c1cc(-c2cccnc2)nc2ccc(Br)cc12	3.6	56.0*	7.1	10.0	3.8	0.0	-4.5
Cc1cc2c(N)cccc2nn1	93.2*	127.3*	75.3*	72.5*	60.3*	1.3	0.4
Cc1cc(F)ccc1C(O)c1ncc(-c2cccc(OCc3ccccc3)c2)[nH]1 (stereo unspecified)	3.5	-0.3	-1.0	0.6	x	x	x
c1cc(N2CCOCC2)ccc1-c1ccc2nncn2c1	-1.1	8.3	1.5	-38.3	x	x	x
CCN(CC)CCCNc1nc2cc(OC)c(OC)cc2c2nc(-c3ccccc3)nn12	5.1	64.2*	-0.2	10.9	-0.7	26.1	-0.9	Beacon interf DR=>99
COc1cccc(=O)c2c(C)n(CC(=O)c3ccccc3)c(C)c12	18.2	63.3*	3.9	4.8	17.8	-0.1	0.5
O=C(Nc1cccc(NC(=O)c2cccs2)c1)c1ccc(Br)o1	0.0	-0.5	0.6	4.5	-5.9	x	x
O=C1NC(=S)N/C1=C/c1cc2c(cc1[N+](=O)[O-])OCO2	-0.7	59.8*	3.4	55.4*	2.0	30.1*	-11.9	Beacon interf DR=>99

Screening data as filed in PubChem BioAssay.
